Measurements from different studies.
Compare with care: the assays were run in different laboratories.
KIT: Mast/stem cell growth factor receptor Kit (KIT, Homo sapiens, UniProt P10721)

Structure (SMILES) | target | assay | measurement | value
CN(C)c1ccc(C=C2C(=O)Nc3ccccc32)cc1 | KIT | enzyme activity, inhibitor, radiometric | IC50 | 84 nM
CNC(=O)c1cc2c(Oc3ccc(NC(=O)C4(C(=O)Nc5ccc(F)cc5)CC4)cc3)ccnc2cc1OC | Mast/stem cell growth factor receptor Kit (KIT, Homo sapiens, UniProt P10721, V560G) | enzyme activity, inhibitor, radiometric | IC50 | 15 nM
CN1CCN(c2ccc(Nc3ncc4cc(C#N)c(=O)n(C5CCCC5)c4n3)cc2)CC1 | KIT | enzyme activity, inhibitor | IC50 | 42 nM
Cc1cnc(-c2ccc(-c3ccc(NC(=O)Nc4c(F)cc(F)cc4F)cc3F)c3c2C(=O)NC3)[nH]1 | KIT | enzyme activity, inhibitor | IC50 | 29.8 nM
CCN1CCN(Cc2ccc(C(=O)Nc3ccc(C)c(Oc4ccc5c(c4)CC(=O)N5)c3)cc2C(F)(F)F)CC1 | KIT | enzyme activity, inhibitor | IC50 | > 10000 nM
C=CC(=O)Nc1cccc(CN2C(=O)N(c3c(Cl)c(OC)cc(OC)c3Cl)Cc3cnc(NCCCCN(CC)CC)nc32)c1 | KIT | binding, competition with immobilised ligand | Kd | 420 nM
Cc1ccc(NC(=O)c2ccc(CN3CCS(=N)(=O)CC3)cc2)cc1Nc1nccc(-c2cccnc2)n1 | KIT | binding, competition with immobilised ligand | Kd | 11 nM
COc1ccc2c(Oc3ccc4c(C(=O)Nc5ccccc5N)cccc4c3)ccnc2c1 | KIT | enzyme activity, inhibitor | IC50 | 4 nM
